# CXCR6 inh – CXCR6 receptor inhibitors, primary screen, cell-based, beta-arrestin, luminescence, CHO-K1 PathHunter, 1536-well; 360,000 compounds, 0.36% hits; C-X-C chemokine receptor type 6 (Homo sapiens), O00574; inhibition, % at 20 µM; in the data active means inhibition above about 34%, passing the limit was not always enough;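 further: antagonist mode with CXCL16 agonist at 10 nM final; 0% = 10 nM CXCL16 with DMSO and 100% = unstimulated wells without agonist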
# EBI2 antag – EBI2 receptor antagonists, beta-arrestin recruitment, primary screen, cell-based, luminescence, 7a,25-OHC stimulation, uHTS. G-protein coupled receptor 183 (Homo sapiens), P32249. AID 651636, 2012. inhibition, % at 5 µM. 360,000 compounds, 0.81% hits. 7a,25-OHC stimulated; in the data active means inhibition above about 38%;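 further: enzyme fragment complementation signal reports receptor beta-arrestin coupling in cells; 0% = agonist plus DMSO wells and 100% = wells without agonist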
# APJ agonist – agonists of human apelin receptor APJ, primary screen, CHO-K1 cells, PathHunter beta-arrestin, luminescence | AID 2520, 2010 | 330,000 compounds, 0.11% hits | 0% DMSO wells, 100% apelin | activation, % at 20 µM;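 active means activation more than six SD over the plate average, tested at 20 µM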;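 further: 0% = DMSO alone and 100% = apelin-13 at 10 nM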
#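 Test system: CHO-K1 APJ beta-arrestin complementation cell line. Amount: cell density 1000 per well. Controls: DMSO negative, 10 nM Apelin-13 positive. Signal: luminescent beta-gal fragment complementation, chemiluminescent substrate. Read-out basis: agonist-driven arrestin binding to APJ. Timing: compound stimulation 90 min at 25 °C, detection 60 min.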
# APJ antag – antagonists of human apelin receptor APJ, primary screen, CHO-K1 cells, beta-arrestin complementation, luminescence; inhibition, % at 20 µM; 330,000 compounds, 0.32% hits; AID 2521, 2010;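 active means inhibition above about 40% at 20 µM, limit read from the data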;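 further: cells challenged with 10 nM apelin-13 agonist together with compound; plate controls were apelin-13 plus DMSO wells for no effect and DMSO wells lacking apelin-13 for full effect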
# CCR6 antagonist – CCR6 receptor antagonists, primary screen, cell-based, CHO-K1, luminescence, beta-arrestin, uHTS; CHO-K1 CCR6 PathHunter beta-arrestin, CCL20-stimulated; C-C chemokine receptor type 6 (Homo sapiens), P51684; AID 493098, 2011; 340,000 compounds, 0.49% hits; inhibition, % at 20 µM;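 active means compounds whose inhibition of the agonist-driven luminescence signal at 20 µM reaches about 50%, limit read from the data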;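 further: cells stimulated with CCL20 at 14 nM final; plate controls were DMSO with CCL20 for no effect and DMSO without agonist for full effect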
# m5-HT2A agonist – mouse Htr2a agonists via beta-arrestin recruitment, primary screen, cell-based, luminescence; CHO-K1 mHTR2A beta-arrestin complementation; percent of 30 µM serotonin response; 5-hydroxytryptamine receptor 2A (Mus musculus), P35363; 360,000 compounds, 0.66% hits; activation, % at 7.6 µM;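 active means activation above a run cutoff, the mean activation of all tested compounds plus 3 SD, cut at about 14% in these data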;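 further: 0% = plate median of compound wells and 100% = 30 µM serotonin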
# Target sequence (P35363 whole entry, looked up): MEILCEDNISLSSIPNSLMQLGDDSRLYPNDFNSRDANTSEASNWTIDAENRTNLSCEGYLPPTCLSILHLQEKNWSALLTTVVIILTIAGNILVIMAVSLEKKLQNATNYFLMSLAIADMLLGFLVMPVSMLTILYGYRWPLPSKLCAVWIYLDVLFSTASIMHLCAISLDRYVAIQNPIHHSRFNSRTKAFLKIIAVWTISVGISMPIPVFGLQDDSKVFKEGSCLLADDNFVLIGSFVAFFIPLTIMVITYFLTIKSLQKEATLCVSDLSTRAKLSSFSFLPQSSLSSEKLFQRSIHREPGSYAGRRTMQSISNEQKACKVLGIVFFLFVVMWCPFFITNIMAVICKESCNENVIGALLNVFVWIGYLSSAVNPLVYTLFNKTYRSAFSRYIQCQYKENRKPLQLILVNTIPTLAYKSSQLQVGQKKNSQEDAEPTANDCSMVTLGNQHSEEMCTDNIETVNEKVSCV
# * hit, by the source's call; . = not tested or not shown. Hits are enriched below; roughly 2.1% of the tested compounds scored in any of these assays.
SMILES,CXCR6 inh,EBI2 antag,APJ agonist,APJ antag,CCR6 antagonist,m5-HT2A agonist
CCCNC(=O)c1onc(CSc2ccccn2)c1C(=O)NCCC,-6.1,-6.2,1.0,-7.9,11.1,6.3
O=c1ccc2c(-c3ccccc3)c3ccc(O)cc3oc-2c1,-0.8,2.8,-0.2,0.0,11.1,-1.3
CCCN1Cc2cccc(C(=O)N3CCN(c4ccc(OC)cc4)CC3)c2C1=O,3.1,-5.1,1.4,4.6,14.2,-1.1
COc1cc(/C=N/NC(=O)C(Cc2c[nH]c3ccccc23)NC(=O)OCC(C)C)cc([N+](=O)[O-])c1O (stereo unspecified),13.8,1.7,-2.5,44.4*,32.1,0.1
O=[N+]([O-])c1ccc(/C=N/n2c(C3CCCCC3)n[nH]c2=S)cc1,20.3,11.6,-1.9,16.2,56.1*,1.9
Cc1ccccc1N1CC(=O)N(c2ccccc2C)CC1=O,7.2,-2.6,-0.6,-3.9,1.2,11.2
NNC(=O)CSc1nc(-c2ccccc2)cn1-c1ccccc1,-2.3,0.5,-1.6,-4.4,-2.0,3.1
CNc1ccc(C(O)(C(F)(F)F)C(F)(F)F)cc1C(O)(C(F)(F)F)C(F)(F)F,9.9,-71.5,-2.6,8.1,9.8,7.5
O=c1[nH]c2ccccc2n2c(=S)[nH]nc12,-12.0,-4.3,-0.2,-3.6,-1.8,0.5
CSc1ccc(C2=C/C(=C3/SC(=S)NC3=O)c3ccccc3O2)cc1,45.1*,-2.4,.,.,75.8*,5.1
CC(=O)n1cc(Nc2ccc([N+](=O)[O-])cc2)c2ccccc21,15.0,11.4,-6.0,42.4*,35.8,0.9
Cn1c(=O)c(=O)n(C)c2cc(S(=O)(=O)NCCOc3ccccc3Cl)ccc21,4.0,5.7,-4.4,40.2*,11.4,-1.4
CCN(CC)CCN1C(=O)/C(=C\c2ccc(Cl)c([N+](=O)[O-])c2)SC1=Nc1ccc(OC)cc1,0.6,72.9*,-1.1,21.1,25.3,-7.3
O=C1CC2(CCN(C(=O)COc3ccccc3F)CC2)Oc2ccccc21,-5.9,12.2,-2.0,21.5,9.1,-0.4
COc1ccc(CN(Cc2cccnc2)S(=O)(=O)c2ccc(-n3cnnn3)c(OC)c2)cc1,-4.7,4.3,-4.2,11.7,2.6,2.1
O=C(NCc1ccccc1)c1ccc(CS(=O)Cc2ccc(Cl)cc2)o1 (stereo unspecified),10.8,7.8,-2.2,2.5,9.9,1.5
O=C(NC1CCCC1)c1nc2c(nnn2Cc2ccccc2Cl)c(=O)[nH]1,-2.2,-7.3,-5.5,10.8,-2.3,7.1
Cc1ccccc1NC(=S)NC(=O)c1cc(-c2ccccc2)nc2ccccc12,29.0,8.0,0.5,20.9,55.6*,3.6
CC1=C/C(=C(\c2cc(C)c(O)c(Br)c2)c2ccccc2S(=O)(=O)O)C=C(Br)C1=O,30.9,3.7,-4.5,19.3,58.9*,-6.8
O=C(Nc1nnc(-c2cccs2)o1)c1cccc(C(F)(F)F)c1,43.8*,-5.9,-1.5,0.3,44.0,-0.4
COc1ccc(S(=O)(=O)N2CCCCC2)cc1NC(=S)Nc1ccccc1,-10.4,0.4,-0.8,5.8,7.8,0.1
CCCCCCN1C=C/C(=C\C=C(C#N)C#N)c2ccccc21,61.4*,37.7,-6.8,65.2*,76.5*,0.8
CN(Cc1ccccc1)C(=O)c1[nH]cnc1C(=O)N[C@@H](Cc1ccccc1)C(=O)OCc1ccccc1,-3.3,-9.0,-3.1,15.2,-3.7,22.6*
CCN(CC)CCC(=O)N1C/C(=C/c2ccccc2)C(=O)/C(=C\c2ccccc2)C1,62.4*,52.2*,.,.,65.5*,0.0
CCN(CC)c1ccc2c(Cl)c(Br)c(=O)oc2c1,34.1,53.6*,-2.2,30.6,45.8,-5.3
SMILES,CXCR6 inh,EBI2 antag,APJ agonist,APJ antag,CCR6 antagonist,m5-HT2A agonist
Cc1cccc(N2CC(=O)N(c3cccc(C)c3)CC2=O)c1,2.8,1.9,-0.4,11.0,-3.2,4.7
Cc1nc(SCC(=O)N2CCN(C(=O)c3ccco3)CC2)c2c(C)c(C)sc2n1,-4.3,5.7,2.8,0.9,8.1,0.4
O=[N+]([O-])c1ccc(S(=O)(=O)c2cccc(C(F)(F)F)c2)nc1,46.6*,-18.5,7.3,17.6,.,-7.3
CC(NC(=O)/C(C#N)=C/c1ccc([N+](=O)[O-])o1)c1ccccc1 (stereo unspecified),50.0*,36.3,5.2,29.8,.,-6.6
COc1ccc(OC)c(S(=O)(=O)N2CCC(C(=O)Nc3cccc(C)c3C)CC2)c1,0.0,-4.1,-2.7,-8.0,9.4,-4.3
Fc1ccc(-c2cc(C(F)(F)C(F)F)[nH]n2)cc1,-13.7,6.5,5.1,13.8,-5.0,-9.2
CC(C)(C)OC(=O)N[C@@H](Cc1ccccc1)c1nnc(S(=O)(=O)Cc2cccc(F)c2)o1,.,.,-0.2,29.4,69.0*,.
CN(C)c1ncc(C2=C(Cl)C(=O)C(N3CCCC3)=C(Cl)C2=O)s1,13.9,-9.3,7.7,-20.2,90.6*,7.2
NS(=O)(=O)c1ccc(Nc2ccc([N+](=O)[O-])c3nonc23)cc1,31.2,4.8,-6.0,35.4,63.5*,-3.7
O=C(COC(=O)c1cc([N+](=O)[O-])ccc1N1CCOCC1)Nc1ncc(Cl)cc1Cl,4.6,14.6,1.7,15.9,6.3,-0.2
Cc1cc(C)c2cccc(NC(=S)NC(=O)c3ccccc3)c2n1,30.1,15.0,-0.9,12.2,68.6*,1.5
O=C(COC(=O)c1ccc([N+](=O)[O-])s1)NCCc1ccccc1,-4.8,-19.5,4.3,-59.6,-2.5,17.2*
COc1ccc(OC)c(-c2cc(C(=O)O)c3cc4ccccc4cc3n2)c1,-5.8,-4.8,.,.,.,-4.2
CCn1nc(CC(=O)Nc2nnc(CC(=O)N3CCOCC3)s2)c2ccccc2c1=O,-4.2,-19.3,-5.0,18.8,-10.9,1.4
CCc1c(C)sc(NC(=O)c2cc(C3CC3)on2)c1C#N,3.8,-0.2,-3.7,21.7,10.1,-1.3
CCN1CCN(CC(=O)Nc2ccc3c(c2)OCO3)C(=O)C1=O,-7.2,-5.0,-0.7,-4.6,1.6,23.2*
COC1=C(Br)C(=O)c2ncccc2C1=O,58.8*,-27.2,.,.,78.7*,4.0
O=C(NC(c1ccc(F)cc1)c1ccc2ccccc2n1)C1CCN(CCOc2ccc(F)cc2)CC1 (stereo unspecified),12.2,39.2,.,.,.,-3.5
Cc1nc(N2CCN(c3ccccc3)CC2)[nH]c(=O)c1Cc1cccc2ccccc12,.,.,-1.3,-2.8,.,.
O=C1/C(=C\c2ccc(Cl)c(Cl)c2)CN(C(=O)CCN2CCOCC2)C/C1=C/c1ccc(Cl)c(Cl)c1,31.7,89.6*,.,.,55.5*,-7.4

# Bioassay records from PubChem BioAssay.
